Laboratory results as given in ChEMBL document CHEMBL1134654, “Alpha-amino acid phenolic ester derivatives: novel water-soluble general anesthetic agents which allosterically modulate GABA(A) receptors” (J Med Chem, 2001).
pEC50: −log10 of the molar value.

Tests used:
[1] = molecular target: GABA-A receptor; anion channel (Rattus norvegicus) (UniProt O09028+P15431+P18506+P18508+P19969+P20236+P23574+P23576+P28471+P28473+P30191+P62813+P63079+P63138+Q91ZM7+Q9ES14); test: Ability to inhibit [35S]t-butyl-bicyclophosphorothionate binding by 50% to rat whole brain membrane; assay type: tissue-based
Method in brief: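 Male Wistar rat whole-brain membranes, washed with four freeze–thaw cycles. 100 ug membrane protein incubated with [35S]TBPS (2 nM final) in 20 mM KH2PO4/200 mM KCl, pH 7.4, containing GABA 600 nM final. Incubated 150 min at about 22 °C on shaker; vacuum filtration through GF/B filters; scintillation counting. Nonspecific binding with 200 uM picrotoxin. Reported as IC50, mean ± SEM.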

Mus musculus = test: Loss of righting reflex following i.v. administration in mice.; assay type: functional
Method in brief: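 Male MF-1 mice in groups of eight given compound in saline iv via lateral tail vein over 10 s (10 mL/kg). Doses on a umol/kg scale, extra doses added to narrow range. Animals boxed separately; loss of righting reflex lasting ≥30 s scored. HD50 with 95% confidence limits by probit analysis.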

[2] = molecular target: T1, GABA-A receptor; alpha-1/beta-3/gamma-2 (Homo sapiens, UniProt P14867+P18507+P28472); test: GABA-modulatory action compound was evaluated on Oocytes expressing recombinant human alpha-1-beta-3-gamma-2L GABA A receptor at concentrations of >=100 micro<M; assay type: protein-complex assay
T1 sequence (P14867 whole entry): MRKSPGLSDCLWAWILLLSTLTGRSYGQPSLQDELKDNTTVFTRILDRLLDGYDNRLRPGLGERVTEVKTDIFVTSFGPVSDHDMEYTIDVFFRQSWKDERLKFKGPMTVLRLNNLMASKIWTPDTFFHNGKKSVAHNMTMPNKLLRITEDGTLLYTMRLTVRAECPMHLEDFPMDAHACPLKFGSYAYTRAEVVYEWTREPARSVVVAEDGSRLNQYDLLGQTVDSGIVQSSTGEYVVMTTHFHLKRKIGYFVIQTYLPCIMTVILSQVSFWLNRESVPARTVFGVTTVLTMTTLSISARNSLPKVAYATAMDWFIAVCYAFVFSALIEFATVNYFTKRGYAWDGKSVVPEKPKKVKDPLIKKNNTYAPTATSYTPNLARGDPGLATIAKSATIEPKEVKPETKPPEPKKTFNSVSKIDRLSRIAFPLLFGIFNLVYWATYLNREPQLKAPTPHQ
T1 sequence (P18507 whole entry): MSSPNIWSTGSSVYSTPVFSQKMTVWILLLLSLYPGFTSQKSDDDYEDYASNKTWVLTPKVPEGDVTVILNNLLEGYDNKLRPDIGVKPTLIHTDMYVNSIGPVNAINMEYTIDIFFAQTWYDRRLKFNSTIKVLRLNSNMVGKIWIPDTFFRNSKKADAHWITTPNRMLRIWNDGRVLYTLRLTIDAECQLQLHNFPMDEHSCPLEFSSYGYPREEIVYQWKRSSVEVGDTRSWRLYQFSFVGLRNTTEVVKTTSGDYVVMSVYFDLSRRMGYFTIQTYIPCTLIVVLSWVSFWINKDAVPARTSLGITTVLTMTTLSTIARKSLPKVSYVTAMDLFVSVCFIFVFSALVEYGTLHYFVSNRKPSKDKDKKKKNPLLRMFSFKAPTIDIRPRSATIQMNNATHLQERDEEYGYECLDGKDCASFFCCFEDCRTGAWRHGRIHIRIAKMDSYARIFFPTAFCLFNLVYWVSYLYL
T1 sequence (P28472 whole entry): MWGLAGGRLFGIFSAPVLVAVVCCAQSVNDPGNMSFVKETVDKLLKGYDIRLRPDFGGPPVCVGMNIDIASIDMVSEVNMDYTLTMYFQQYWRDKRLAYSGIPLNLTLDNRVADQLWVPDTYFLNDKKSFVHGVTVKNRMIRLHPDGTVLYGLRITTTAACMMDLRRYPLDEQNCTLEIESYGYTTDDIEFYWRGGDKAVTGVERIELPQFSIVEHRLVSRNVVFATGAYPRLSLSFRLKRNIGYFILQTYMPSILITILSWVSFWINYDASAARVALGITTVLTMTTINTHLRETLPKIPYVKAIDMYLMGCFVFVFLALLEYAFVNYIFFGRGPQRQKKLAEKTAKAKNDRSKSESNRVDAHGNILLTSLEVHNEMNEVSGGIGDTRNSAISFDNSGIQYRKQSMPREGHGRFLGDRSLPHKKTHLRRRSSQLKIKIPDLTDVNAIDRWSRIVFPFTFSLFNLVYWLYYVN
Method in brief: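 Oocytes expressing human α1β3γ2L receptors, used 2–12 days after cRNA injection, were recorded with two electrodes at 18–22 °C. […] Compound was preapplied 30–60 s, then co-applied with EC10 GABA. Peak current was read manually; EC50 came from the fitted curve; mean ± s.e.mean.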

[3] = molecular target: T1, GABA-A receptor; alpha-1/beta-3/gamma-2; test: GABA-mimetic action on Oocytes expressing human alpha-1-beta-3-gamma-2L GABA-A receptor subunits at >=100 uM

| TBPS IC50 [1] | Compound | HD50 (Mus musculus) | pEC50 [2] | pEC50 [3] |
| --- | --- | --- | --- | --- |
| 7.7 µM | CCCC(C(=O)Oc1c(OC)cccc1OC)N(CCOC)CCOC (stereo not drawn) | 12.4 µmol/kg |  |  |
| > 30 µM | COc1cccc(OC)c1C(=O)OCCN1CCc2ccccc2C1 | 19 µmol/kg |  |  |
| 66 µM | COc1cccc(OC)c1OC(=O)C(c1ccccc1)N1CCOCC1 (stereo not drawn) | 39.6 µmol/kg |  |  |
| > 10 µM | CCC(C(=O)Oc1c(OC)cccc1OC)N1CCOCC1 (stereo not drawn) | 38 µmol/kg |  |  |
| 7.4 µM | CC[C@H](C(=O)Oc1c(OC)cccc1OC)N(CCOC)CCOC |  |  |  |
| 1.6 µM | CCCCC(C(=O)Oc1c(OC)cccc1OC)N(CCOC)CCOC (stereo not drawn) | 11 µmol/kg |  |  |
| > 10 µM | COc1cc(C)cc(OC)c1OC(=O)C(C)(C)N1CCOCC1 | 53.8 µmol/kg |  |  |
| 23.8 µM | COc1cccc(OC)c1OC(=O)[C@H](C)N1CCc2ccccc2C1 | 82.6 µmol/kg | < 4.00 |  |
| > 10 µM | COCCN(CCOC)C(C(=O)Oc1c(OC)cccc1OC)C(C)C (stereo not drawn) | 26.9 µmol/kg |  |  |
| 3.3 µM | COc1cccc(OC)c1OC(=O)[C@@H](C)N1CCc2ccccc2C1 | 20.7 µmol/kg | 5.39 |  |

Second part, the compound before the results:

| Compound | TBPS IC50 [1] | HD50 (Mus musculus) | pEC50 [2] | pEC50 [3] |
| --- | --- | --- | --- | --- |
| CCC(C(=O)Oc1c(OC)cc(C)cc1OC)N(CCOC)CCOC (stereo not drawn) | 29.3 µM | 21.7 µmol/kg |  |  |
| COc1cccc(OC)c1OC(=O)[C@@H](C)N1CCOCC1.Cl | > 100 µM | 85.9 µmol/kg | 3.70 |  |
| COc1cccc(OC)c1NC(=O)[C@@H](C)N1CCc2ccccc2C1 | > 10 µM | 44.1 µmol/kg |  |  |
| COc1cccc(OC)c1OC(=O)C(C)N1CCc2ccccc2C1 (stereo not drawn) | 4.8 µM | 33.2 µmol/kg | 5.26 |  |
| CCC(C(=O)Oc1c(OC)cc(C)cc1OC)N1CCOCC1 (stereo not drawn) |  | 68.1 µmol/kg |  |  |
| CC[C@H](C(=O)Oc1c(OC)cc(C)cc1OC)N(CCOC)CCOC [ORG-24447] | 16 µM | 18 µmol/kg | 5.00 |  |
| CCC(C(=O)Oc1c(OC)cccc1OC)N(CCOC)CCOC (stereo not drawn) | 24.3 µM |  |  |  |
| CC(C)c1cccc(C(C)C)c1O [PROPOFOL] |  |  | 5.39 | 4.30 |
| COc1cccc(OC)c1C(=O)NCCN1CCc2ccccc2C1 | > 100 µM | 45.7 µmol/kg |  |  |
| CC(C)c1cccc(C(C)C)c1OC(=O)CN1CCOCC1 |  | 98.1 µmol/kg |  |  |
| CCC[C@H](C(=O)Oc1c(OC)cccc1OC)N(CCOC)CCOC | 3.2 µM | 7.3 µmol/kg |  |  |
